pIC50: −log10 of the molar value.
Experiments:
[1] = biological target: T1, Tyrosine-protein kinase Mer (Homo sapiens, UniProt Q12866); experiment: Inhibition of Mer expressed in Escherichia coli BL21 (DE3) cells using EFPIYDFLPAKKK-CONH2 as substrate after 180 mins by microfluid capillary electrophoresis assay
T1 sequence (Q12866 whole entry): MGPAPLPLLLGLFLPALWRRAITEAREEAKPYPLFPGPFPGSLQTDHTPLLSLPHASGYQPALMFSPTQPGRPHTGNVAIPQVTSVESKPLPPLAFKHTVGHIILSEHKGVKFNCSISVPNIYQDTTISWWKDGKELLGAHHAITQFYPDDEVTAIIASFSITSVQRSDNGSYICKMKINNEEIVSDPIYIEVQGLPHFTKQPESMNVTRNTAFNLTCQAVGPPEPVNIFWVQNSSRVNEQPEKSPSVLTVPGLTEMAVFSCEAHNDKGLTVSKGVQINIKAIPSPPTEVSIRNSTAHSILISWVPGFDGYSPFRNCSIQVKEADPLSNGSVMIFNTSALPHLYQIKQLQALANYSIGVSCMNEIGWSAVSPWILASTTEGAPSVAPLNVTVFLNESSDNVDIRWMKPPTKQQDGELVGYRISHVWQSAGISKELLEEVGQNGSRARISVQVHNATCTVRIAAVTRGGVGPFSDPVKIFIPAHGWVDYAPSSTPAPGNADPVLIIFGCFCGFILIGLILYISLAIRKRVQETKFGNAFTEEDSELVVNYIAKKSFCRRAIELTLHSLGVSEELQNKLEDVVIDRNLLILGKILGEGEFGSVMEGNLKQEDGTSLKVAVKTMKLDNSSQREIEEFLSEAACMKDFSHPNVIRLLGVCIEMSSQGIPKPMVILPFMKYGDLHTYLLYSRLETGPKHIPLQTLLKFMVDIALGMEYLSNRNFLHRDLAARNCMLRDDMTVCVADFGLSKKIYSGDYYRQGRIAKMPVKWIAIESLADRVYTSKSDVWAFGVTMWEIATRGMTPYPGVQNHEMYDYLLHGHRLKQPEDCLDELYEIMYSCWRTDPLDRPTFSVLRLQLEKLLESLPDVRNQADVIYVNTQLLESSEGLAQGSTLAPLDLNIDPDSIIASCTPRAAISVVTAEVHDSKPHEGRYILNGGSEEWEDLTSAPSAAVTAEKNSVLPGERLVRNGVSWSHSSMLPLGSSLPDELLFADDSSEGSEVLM

[2] = biological target: Receptor-type tyrosine-protein kinase FLT3 (Homo sapiens) (UniProt P36888); experiment: Inhibition of FLT3 at 10 times IC50 concentration after 90 mins in presence of ATP
Chain of Receptor-type tyrosine-protein kinase FLT3 (Homo sapiens) (P36888 whole entry): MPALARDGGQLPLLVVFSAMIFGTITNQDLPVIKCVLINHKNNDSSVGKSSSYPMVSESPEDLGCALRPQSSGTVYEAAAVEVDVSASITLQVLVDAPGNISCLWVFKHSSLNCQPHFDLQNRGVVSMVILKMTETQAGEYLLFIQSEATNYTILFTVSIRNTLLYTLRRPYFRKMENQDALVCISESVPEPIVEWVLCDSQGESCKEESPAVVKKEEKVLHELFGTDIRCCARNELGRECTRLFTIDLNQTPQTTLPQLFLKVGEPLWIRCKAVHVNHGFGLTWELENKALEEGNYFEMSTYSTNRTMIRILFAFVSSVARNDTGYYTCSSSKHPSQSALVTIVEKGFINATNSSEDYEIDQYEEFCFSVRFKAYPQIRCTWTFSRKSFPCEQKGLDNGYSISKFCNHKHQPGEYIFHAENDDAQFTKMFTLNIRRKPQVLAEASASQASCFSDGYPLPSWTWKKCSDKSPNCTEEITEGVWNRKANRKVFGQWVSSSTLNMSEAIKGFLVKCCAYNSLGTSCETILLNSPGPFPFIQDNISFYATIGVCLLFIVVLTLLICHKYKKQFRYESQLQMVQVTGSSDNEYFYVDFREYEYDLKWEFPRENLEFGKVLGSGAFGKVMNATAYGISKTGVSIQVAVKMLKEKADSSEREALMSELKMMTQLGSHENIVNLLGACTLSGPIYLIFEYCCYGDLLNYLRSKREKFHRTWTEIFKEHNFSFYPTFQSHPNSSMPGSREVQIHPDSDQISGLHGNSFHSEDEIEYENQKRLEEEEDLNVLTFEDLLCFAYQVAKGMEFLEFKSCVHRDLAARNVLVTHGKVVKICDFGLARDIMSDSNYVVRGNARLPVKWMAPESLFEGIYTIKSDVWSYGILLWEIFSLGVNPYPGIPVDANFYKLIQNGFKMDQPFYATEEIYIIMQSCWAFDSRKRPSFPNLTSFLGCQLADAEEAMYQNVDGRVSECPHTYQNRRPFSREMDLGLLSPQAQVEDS
In short: (§1)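 Single-concentration screen across a kinase panel spanning the main kinase families, the TAM family and the related MET family. Each sample was run in duplicate, and the read-out was percent inhibition of kinase activity.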

[3] = biological target: MAP kinase-activated protein kinase 2 (Homo sapiens) (UniProt P49137); experiment: Inhibition of MAPKAPK2 at 10 times IC50 concentration after 90 mins in presence of ATP; in short: as §1
Chain of MAP kinase-activated protein kinase 2 (Homo sapiens) (P49137 whole entry, looked up): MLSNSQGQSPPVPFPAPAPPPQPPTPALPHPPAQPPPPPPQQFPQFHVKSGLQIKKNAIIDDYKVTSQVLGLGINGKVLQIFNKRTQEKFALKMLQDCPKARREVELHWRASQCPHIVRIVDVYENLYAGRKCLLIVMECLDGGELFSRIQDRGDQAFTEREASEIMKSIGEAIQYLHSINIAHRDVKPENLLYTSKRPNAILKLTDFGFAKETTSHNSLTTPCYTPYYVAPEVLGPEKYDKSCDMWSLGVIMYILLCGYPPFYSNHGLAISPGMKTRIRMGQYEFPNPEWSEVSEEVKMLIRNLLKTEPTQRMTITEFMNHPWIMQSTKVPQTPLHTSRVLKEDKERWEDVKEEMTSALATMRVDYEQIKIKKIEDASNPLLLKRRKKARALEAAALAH

[4] = biological target: Proto-oncogene tyrosine-protein kinase receptor Ret (Homo sapiens) (UniProt P07949); experiment: Inhibition of Ret at 10 times IC50 concentration after 90 mins in presence of ATP; in short: as §1
Chain of Proto-oncogene tyrosine-protein kinase receptor Ret (Homo sapiens) (P07949 whole entry): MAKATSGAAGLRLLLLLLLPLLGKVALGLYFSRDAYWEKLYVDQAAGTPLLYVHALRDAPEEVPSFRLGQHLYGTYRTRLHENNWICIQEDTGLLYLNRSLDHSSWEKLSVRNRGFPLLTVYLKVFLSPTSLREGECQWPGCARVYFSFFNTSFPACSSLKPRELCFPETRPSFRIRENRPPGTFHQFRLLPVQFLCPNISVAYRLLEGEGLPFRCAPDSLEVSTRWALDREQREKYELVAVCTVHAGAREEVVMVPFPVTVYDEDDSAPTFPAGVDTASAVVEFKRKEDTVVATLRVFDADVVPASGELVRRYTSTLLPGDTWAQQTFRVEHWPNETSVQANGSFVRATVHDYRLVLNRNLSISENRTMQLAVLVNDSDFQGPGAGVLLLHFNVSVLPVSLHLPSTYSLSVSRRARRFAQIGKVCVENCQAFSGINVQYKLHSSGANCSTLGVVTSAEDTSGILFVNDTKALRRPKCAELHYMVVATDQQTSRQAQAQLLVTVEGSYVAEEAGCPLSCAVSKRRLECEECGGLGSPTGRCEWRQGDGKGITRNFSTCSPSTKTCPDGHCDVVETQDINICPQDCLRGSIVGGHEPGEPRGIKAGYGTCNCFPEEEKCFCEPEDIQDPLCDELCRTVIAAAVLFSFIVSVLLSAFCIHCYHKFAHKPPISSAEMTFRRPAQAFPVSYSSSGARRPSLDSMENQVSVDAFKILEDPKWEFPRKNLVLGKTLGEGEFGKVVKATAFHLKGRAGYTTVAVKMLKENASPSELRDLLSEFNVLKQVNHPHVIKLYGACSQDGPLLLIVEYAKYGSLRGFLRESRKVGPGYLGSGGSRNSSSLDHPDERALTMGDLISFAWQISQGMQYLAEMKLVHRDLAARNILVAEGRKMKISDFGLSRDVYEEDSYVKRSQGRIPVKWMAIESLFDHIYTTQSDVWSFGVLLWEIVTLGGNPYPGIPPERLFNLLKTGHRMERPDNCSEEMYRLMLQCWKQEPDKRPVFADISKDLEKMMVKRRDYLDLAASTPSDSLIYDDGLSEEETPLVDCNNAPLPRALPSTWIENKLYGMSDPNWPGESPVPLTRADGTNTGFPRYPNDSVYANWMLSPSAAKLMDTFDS

[5] = tested on: Proto-oncogene tyrosine-protein kinase receptor Ret (Homo sapiens), P07949 [Y791F]; experiment: Inhibition of Ret Y791F mutant at 10 times IC50 concentration after 90 mins in presence of ATP; in short: as §1
Chain of Proto-oncogene tyrosine-protein kinase receptor Ret (Homo sapiens), P07949 [Y791F] (P07949 whole entry Y791F): as the sequence (P07949 whole entry) above, with Y791F counted along it

[6] = tested on: Mus musculus; experiment: Volume of distribution at steady state in Swiss mouse at 3 mg/kg, iv; format: ADME, organism-based; design: dose 3 mg/kg, route intravenous; conditions: in vivo
[7] = tested on: Mus musculus; experiment: Oral bioavailability in Swiss mouse at 3 mg/kg; format: ADME, organism-based; conditions: in vivo
[8] = biological target: T2, Tyrosine-protein kinase receptor UFO (Homo sapiens, UniProt P30530); experiment: Inhibition of Axl using KKKKEEIYFFF-CONH2 as substrate after 180 mins by microfluid capillary electrophoresis assay
T2 sequence (P30530 whole entry): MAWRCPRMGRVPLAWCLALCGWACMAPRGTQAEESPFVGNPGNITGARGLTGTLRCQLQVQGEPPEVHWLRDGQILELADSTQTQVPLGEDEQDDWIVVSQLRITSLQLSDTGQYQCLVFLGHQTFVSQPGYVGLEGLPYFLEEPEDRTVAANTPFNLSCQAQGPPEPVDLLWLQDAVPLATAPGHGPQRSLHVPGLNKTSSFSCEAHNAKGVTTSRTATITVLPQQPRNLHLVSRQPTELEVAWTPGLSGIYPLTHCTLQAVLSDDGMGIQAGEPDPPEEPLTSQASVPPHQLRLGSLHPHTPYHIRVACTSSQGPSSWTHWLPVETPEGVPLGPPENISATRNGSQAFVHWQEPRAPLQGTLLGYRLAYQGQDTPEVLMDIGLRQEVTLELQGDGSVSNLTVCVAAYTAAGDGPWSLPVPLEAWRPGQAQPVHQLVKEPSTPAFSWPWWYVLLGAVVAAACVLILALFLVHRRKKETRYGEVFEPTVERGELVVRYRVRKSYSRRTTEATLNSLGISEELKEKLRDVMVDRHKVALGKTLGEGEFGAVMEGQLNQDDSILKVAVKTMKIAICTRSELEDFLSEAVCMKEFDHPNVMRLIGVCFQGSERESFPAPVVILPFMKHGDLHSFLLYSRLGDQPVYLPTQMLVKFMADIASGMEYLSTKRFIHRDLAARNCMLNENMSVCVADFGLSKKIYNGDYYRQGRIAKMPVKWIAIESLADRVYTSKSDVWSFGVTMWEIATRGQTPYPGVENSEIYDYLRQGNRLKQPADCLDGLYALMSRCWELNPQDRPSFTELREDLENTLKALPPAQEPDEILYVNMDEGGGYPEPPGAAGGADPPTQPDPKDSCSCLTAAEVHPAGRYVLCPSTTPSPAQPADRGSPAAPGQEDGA

[9] = biological target: T3, Tyrosine-protein kinase receptor TYRO3 (Homo sapiens, UniProt Q06418); experiment: Inhibition of Tyro3 using EFPIYDFLPAKKK-CONH2 as substrate after 180 mins by microfluid capillary electrophoresis assay
T3 sequence (Q06418 whole entry): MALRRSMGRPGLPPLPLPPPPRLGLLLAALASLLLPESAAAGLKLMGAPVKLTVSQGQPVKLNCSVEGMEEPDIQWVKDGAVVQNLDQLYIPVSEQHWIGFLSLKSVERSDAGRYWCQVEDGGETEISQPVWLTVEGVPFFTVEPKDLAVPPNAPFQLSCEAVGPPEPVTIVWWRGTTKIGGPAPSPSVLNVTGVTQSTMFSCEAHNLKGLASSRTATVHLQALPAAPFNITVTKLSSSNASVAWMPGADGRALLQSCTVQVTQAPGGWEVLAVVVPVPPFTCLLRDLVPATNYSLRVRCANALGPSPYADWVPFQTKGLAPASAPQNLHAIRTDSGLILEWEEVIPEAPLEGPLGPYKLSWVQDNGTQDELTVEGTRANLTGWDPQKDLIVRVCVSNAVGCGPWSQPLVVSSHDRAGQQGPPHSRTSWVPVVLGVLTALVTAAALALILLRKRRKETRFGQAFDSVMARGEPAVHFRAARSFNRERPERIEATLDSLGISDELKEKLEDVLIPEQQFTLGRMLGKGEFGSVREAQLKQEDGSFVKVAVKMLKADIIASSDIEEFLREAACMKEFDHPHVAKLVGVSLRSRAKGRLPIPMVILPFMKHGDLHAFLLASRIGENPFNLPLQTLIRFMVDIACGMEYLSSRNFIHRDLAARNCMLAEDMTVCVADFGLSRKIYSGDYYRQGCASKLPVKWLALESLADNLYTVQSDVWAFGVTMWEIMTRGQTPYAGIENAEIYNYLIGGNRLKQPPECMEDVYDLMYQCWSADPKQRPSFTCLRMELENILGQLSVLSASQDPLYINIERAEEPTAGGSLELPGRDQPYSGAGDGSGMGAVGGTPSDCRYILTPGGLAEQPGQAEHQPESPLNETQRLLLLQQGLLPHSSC

Row | Structure (SMILES) | inhibition [2] [%] | inhibition [3] [%] | inhibition [4] [%] | inhibition [5] [%] | pIC50 [8] | pIC50 [9] | further results
1 | CC(C)n1cnc2c(Nc3cccc(Cl)c3)nc(NCCO)nc21 |  |  |  |  |  |  | pIC50 [1]: 4.96
2 | CCCCNc1ncc2c(-c3ccc(F)cc3)nn(C[C@H]3CC[C@H](N)CC3)c2n1 [PYRAZOLOPYRIMIDINE] | 82 | 92 | 59 | 56 |  |  | Vdss [6]: 5.83 L/kg; F [7]: 57%
3 | CNc1ncc2c(C(C)C)nn(C[C@@H]3CCCN3)c2n1 |  |  |  |  | < 4.52 | < 4.52 | 
4 | CNc1ncc2c(C(C)C)nn(CC3CCNCC3)c2n1 |  |  |  |  | < 4.52 | < 4.52 | 
5 | N[C@H]1CC[C@H](Cn2nc(-c3ccc(N4CCNCC4)cc3)c3cnc(NCCCc4ccccc4)nc32)CC1 | 82 | 94 | 79 | 67 |  |  | 

Source: ChEMBL document CHEMBL2034931, “Discovery of Novel Small Molecule Mer Kinase Inhibitors for the Treatment of Pediatric Acute Lymphoblastic Leukemia” (ACS Med Chem Lett, 2012)
